What all share (format): functional
One assay concerns Fusarium oxysporum. The experiment in a line: Fungicidal activity against Fusarium oxysporum by poisoned food technique. The settings on record: read-out: ED50 (the source's name).
Another assay deals with Athelia rolfsii. The experiment in a line: Fungicidal activity against Athelia rolfsii by poisoned food technique. The settings on record: Agroathelia rolfsii; read-out: ED50 (the source's name).
Another assay relates to Rhizoctonia solani. The experiment in a line: Fungicidal activity against Rhizoctonia solani by poisoned food technique. The conditions noted are these: read-out: ED50 (the source's name).
Assay [1] relates to Spodoptera litura. The assay is described as follows: Insecticidal activity against third-instar larval stage of Spodoptera litura assessed as mortality at 0.1% applied topically on the ventral side of the larvae measured after 24 hr by contact method. The method in brief:
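Field-collected larvae are reared in the lab at 27 ± 1 °C and 70% RH. Two microliters of a 0.1% dichloromethane solution is applied to the ventral side. Ten treated larvae are kept per glass bottle and fed fresh castor leaves. Mortality is recorded at 24 h. Triplicate, solvent control.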

The subject of assay [2] is Spodoptera litura. The assay is described as follows: Insecticidal activity against third-instar larval stage of prestarved Spodoptera litura in castor leaf assessed as mortality at 0.1% treated for 2 secs before larval infestation measured after 24 hr by feeding method. The method in brief:
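Castor leaf is dipped 2 s in 0.1% compound solution, air-dried, and placed on moist filter paper in 9 cm Petri plates. Larvae starved 4 h beforehand are released singly, one per plate. Thirty replicates per treatment, solvent control. Mortality is scored after 24 h.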

In assay [3] the test system is Tribolium castaneum. The assay is described as follows: Insecticidal activity against adult Tribolium castaneum (red flour beetle) in compound pre-treated green gram grains assessed as mortality at 20 mg/kg after 48 hr by feeding based residue method. The settings on record: in Vigna radiata. In short, it runs like this: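 Green gram grains are treated with compound in dichloromethane (0.6 mg in 5 mL) at 20 mg active ingredient per kg grain (0.002%). Ten adults are released onto 10 g of treated grain in a plastic box. Mortality is recorded after 48 h. Triplicate, solvent-treated control.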

In another assay the test system is Alternaria porri. The assay is described as follows: Fungicidal activity against Alternaria porri by poisoned food technique. The conditions noted are these: read-out: ED50 (the source's name).
The test system of another assay is Macrophomina phaseolina. The experiment in a line: Fungicidal activity against Rhizoctonia bataticola by poisoned food technique. The conditions noted are these: read-out: ED50 (the source's name).
The next assay relates to Callosobruchus maculatus. The assay is described as follows: Insecticidal activity against adult Callosobruchus maculatus assessed as mortality at 0.1% at 27 +/-1 degC after 24 hr by contact based film residue method. The method in brief: (§1)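 Lab-reared adults, 2-5 days old, exposed to a dry film: 1 mL of 0.1% compound solution in dichloromethane is swirled in a 90 mm Petri plate and dried 3-5 min. Ten adults per plate are held at 27 ± 1 °C and 70% RH. Mortality is scored at 24 h, with no response to touch counted as dead. Triplicates, solvent control, malathion reference.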

In assay [4] the test system is Tribolium castaneum. The assay is described as follows: Insecticidal activity against adult Tribolium castaneum (red flour beetle) assessed as mortality at 0.1% at 27 +/-1 degC after 24 hr by contact based film residue method. The method in brief: as §1

≈ marks a conversion by molar mass, not a printed value.

Consider nine compounds from ChEMBL document CHEMBL3045963, “Synthesis of nalidixic acid based hydrazones as novel pesticides” (2010).

`CCn1cc(C(=O)N/N=C/c2ccc3ccccc3c2)c(=O)c2ccc(C)nc21`: the EC50 in the assay on Fusarium oxysporum stood at 89.5 µg/mL (≈ 233 µM); in the assay with Athelia rolfsii it was 202 µg/mL (≈ 526 µM); with Rhizoctonia solani, 192 µg/mL (≈ 498 µM); with Alternaria porri, 75.6 µg/mL (≈ 197 µM); in the assay on Macrophomina phaseolina, 256 µg/mL (≈ 666 µM). Further, the mortality is recorded as 10% in the assay with Spodoptera litura [1], 70% in the assay with Spodoptera litura [2] and 0% in the assay on Callosobruchus maculatus. In addition, the mortality at 20 mg/kg in the assay on Tribolium castaneum [3] worked out at 10%.
On to `CCn1cc(C(=O)N/N=C/c2c3ccccc3cc3ccccc23)c(=O)c2ccc(C)nc21`, for which the EC50 worked out at 222 µg/mL (≈ 511 µM) with Fusarium oxysporum; 429 µg/mL (≈ 986 µM) in the assay with Athelia rolfsii; 374 µg/mL (≈ 861 µM) with Rhizoctonia solani; 151 µg/mL (≈ 348 µM) in the assay on Alternaria porri; 390 µg/mL (≈ 897 µM) in the assay on Macrophomina phaseolina. Besides, the mortality in the assay with Spodoptera litura [1] was found to be 10%; in the assay on Spodoptera litura [2], 20%; in the assay on Callosobruchus maculatus, 10%. Also, the mortality at 20 mg/kg in the assay on Tribolium castaneum [3] was 15%.
Regarding `CCn1cc(C(=O)NN=C2CCCCC2)c(=O)c2ccc(C)nc21`, the EC50 was 62.6 µg/mL (≈ 192 µM) with Fusarium oxysporum; 177 µg/mL (≈ 543 µM) in the assay with Athelia rolfsii; 166 µg/mL (≈ 510 µM) in the assay on Rhizoctonia solani; 34.2 µg/mL (≈ 105 µM) in the assay on Alternaria porri; 188 µg/mL (≈ 577 µM) with Macrophomina phaseolina. Besides, the mortality with Spodoptera litura [2] worked out at 70%; in the assay on Callosobruchus maculatus it was 0%. Also, the mortality at 20 mg/kg with Tribolium castaneum [3] came out at 15%.
On to `CCn1cc(C(=O)NN=C2C3CC4CC(C3)CC2C4)c(=O)c2ccc(C)nc21`, for which the EC50 in the assay with Fusarium oxysporum worked out at 258 µg/mL (≈ 683 µM); in the assay on Athelia rolfsii, 524 µg/mL (≈ 1380 µM); in the assay on Rhizoctonia solani, 405 µg/mL (≈ 1070 µM); in the assay with Alternaria porri, 133 µg/mL (≈ 351 µM); with Macrophomina phaseolina, 638 µg/mL (≈ 1690 µM). Moreover, the mortality with Spodoptera litura [1] was determined as 10%; in the assay with Spodoptera litura [2] it was 50%; in the assay on Callosobruchus maculatus it was 0%. Moreover, in the assay with Tribolium castaneum [3], the mortality at 20 mg/kg came to 10%.
`CCn1cc(C(=O)N/N=C/c2ccc(OC)cc2)c(=O)c2ccc(C)nc21`: the EC50 in the assay on Fusarium oxysporum worked out at 152 µg/mL (≈ 416 µM); with Athelia rolfsii, 320 µg/mL (≈ 879 µM); in the assay with Rhizoctonia solani, 238 µg/mL (≈ 654 µM); in the assay with Alternaria porri, 121 µg/mL (≈ 332 µM); in the assay with Macrophomina phaseolina, 301 µg/mL (≈ 825 µM). Besides, the mortality in the assay with Spodoptera litura [2] and with Callosobruchus maculatus was 70% each time. Also, in the assay on Tribolium castaneum [3], the mortality at 20 mg/kg turned out to be 30%.
As for `CCn1cc(C(=O)N/N=C/c2ccccc2F)c(=O)c2ccc(C)nc21`, the EC50 with Fusarium oxysporum was found to be 107 µg/mL (≈ 305 µM); in the assay with Athelia rolfsii, 540 µg/mL (≈ 1530 µM); in the assay on Rhizoctonia solani it was 359 µg/mL (≈ 1020 µM); in the assay on Alternaria porri, 78.3 µg/mL (≈ 222 µM); in the assay on Macrophomina phaseolina, 668 µg/mL (≈ 1900 µM). The values for the mortality in the assay on Spodoptera litura [1], in the assay on Spodoptera litura [2] and with Callosobruchus maculatus were 10%, 90% and 30%, respectively. In addition, in the assay with Tribolium castaneum [3], the mortality at 20 mg/kg was 10%.
On to `CCn1cc(C(=O)N/N=C/c2ccccc2Cl)c(=O)c2ccc(C)nc21`, for which the EC50 turned out to be 143 µg/mL (≈ 389 µM) in the assay with Fusarium oxysporum; 570 µg/mL (≈ 1550 µM) in the assay with Athelia rolfsii; 246 µg/mL (≈ 666 µM) in the assay on Rhizoctonia solani; 90.1 µg/mL (≈ 244 µM) with Alternaria porri; 593 µg/mL (≈ 1610 µM) in the assay on Macrophomina phaseolina. For the same compound, the results for the mortality in the assay with Spodoptera litura [1], with Spodoptera litura [2] and in the assay on Callosobruchus maculatus were 10%, 10% and 30%, respectively. Also, in the assay with Tribolium castaneum [3], the mortality at 20 mg/kg worked out at 10%.
Turning to `CCn1cc(C(=O)N/N=C/c2ccccc2[N+](=O)[O-])c(=O)c2ccc(C)nc21`, the EC50 with Fusarium oxysporum stood at 169 µg/mL (≈ 445 µM); with Athelia rolfsii it was 655 µg/mL (≈ 1730 µM); with Rhizoctonia solani, 329 µg/mL (≈ 866 µM); in the assay with Alternaria porri, 71.3 µg/mL (≈ 188 µM); in the assay on Macrophomina phaseolina it was 610 µg/mL (≈ 1610 µM). For the same compound, the mortality in the assay with Spodoptera litura [1] was 30%; with Spodoptera litura [2], 100%; with Callosobruchus maculatus it was 60%. Moreover, the mortality at 20 mg/kg in the assay with Tribolium castaneum [3] amounted to 20%.
Regarding `CCOC(=O)CC(SP(=S)(OC)OC)C(=O)OCC` (stereo not drawn) [MALATHION], the mortality in the assay with Tribolium castaneum [4] and in the assay on Callosobruchus maculatus was 100% in each case. Further, in the assay with Tribolium castaneum [3], the mortality at 20 mg/kg stood at 100%.
